Test results reported in ChEMBL document CHEMBL4390684, “The synthesis of 4,6-diaryl-2-pyridones and their bioactivation in CYP1 expressing breast cancer cells” (Bioorg Med Chem Lett, 2019).

Columns and labels:
MCF7 [1] = assay: Antiproliferative activity against […]-induced ER positive human MCF7 cells expressing CYP1A1 assessed as reduction in cell viability after 96 hrs by MTT assay; format: functional, cell-based; conditions: MCF7, 96 h
In short: (§1)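 Antiproliferative IC50 values were determined in MCF-7, MDA-MB-468, TCDD-treated MCF-7 (high CYP1A1 expression) and non-tumour MCF-10A breast cells. Each value is the mean of two independent experiments run in quadruplicate.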

MCF7 [2] = assay: Activation factor, ratio of antiproliferative IC50 of ER positive human MCF7 cells expressing low level of CYP to antiproliferative IC50 of […]-induced ER positive human MCF7 cells expressing CYP1A1; format: functional
[3] = Selectivity index, ratio of IC50 for human MCF10A cells to IC50 for human MDA-MB-468 cells expressing CYP1A1 and CYP1B1; format: toxicity; conditions: read-out: Ratio IC50
MDA-MB-468 = assay: Antiproliferative activity against ER negative human MDA-MB-468 cells expressing CYP1A1 and CYP1B1 assessed as reduction in cell viability measured after 96 hrs by MTT assay; format: functional, cell-based; conditions: MDA-MB-468, 96 h; in short: as §1
MCF7 [4] = assay: Antiproliferative activity against ER positive human MCF7 cells expressing low level of CYP assessed as reduction in cell viability measured after 96 hrs by MTT assay; format: functional, cell-based; conditions: MCF7, 96 h; in short: as §1
MCF-10A = assay: Cytotoxicity against human MCF10A cells assessed as reduction in cell viability after 96 hrs by MTT assay; format: cell-based; in short: as §1

SMILES	IC50 (MCF7 [1]) [µM]	IC50 (MDA-MB-468) [µM]	IC50 (MCF7 [4]) [µM]	Ratio IC50 (MCF7 [2])	selectivity ratio [3]	IC50 (MCF-10A) [µM]
COc1ccc(-c2cc(-c3ccc4c(c3)OCO4)cc(=O)[nH]2)cc1OC	> 100	0.41	> 100	–	> 244	> 100
COc1ccc(-c2cc(-c3ccc(OC)cc3OC)[nH]c(=O)c2)c(OC)c1	4.5	5	9	2	1	5
COc1ccc(-c2cc(-c3ccc4c(c3)OCCO4)cc(=O)[nH]2)c(OC)c1	3	0.5	2.5	0.8	12	6
O=c1cc(-c2ccc3c(c2)OCO3)cc(-c2ccc(Cl)cc2Cl)[nH]1	70	60	85	1.2	> 1.7	> 100
COc1ccc(-c2cc(-c3ccc4c(c3)OCO4)cc(=O)[nH]2)c(OC)c1OC	10	8	12	1.2	> 12.5	> 100

These reach a lower IC50 (MCF7 [1]). Values come first.

IC50 (MCF7 [1]) [µM]	IC50 (MDA-MB-468) [µM]	IC50 (MCF7 [4]) [µM]	SMILES	Ratio IC50 (MCF7 [2])	selectivity ratio [3]	IC50 (MCF-10A) [µM]
1	6	18	COc1ccc(-c2cc(-c3ccc4c(c3)OCO4)[nH]c(=O)c2)c(OC)c1	18	13	80
0.2	0.35	0.4	COc1cc(OC)cc(-c2cc(-c3ccc4c(c3)OCO4)cc(=O)[nH]2)c1	2	2	0.7
0.2	0.08	0.5	COc1ccc(-c2cc(-c3ccc(OC)cc3OC)[nH]c(=O)c2)cc1	2.5	20	1.6
0.02	0.02	2	COc1ccc(OC)c(-c2cc(-c3ccc4c(c3)OCO4)cc(=O)[nH]2)c1	100	250	5
